NTR1 agonist: agonists of human NTR1, primary screen, imaging, U2OS cells, beta-arrestin-GFP, high content | Neurotensin receptor type 1 (Homo sapiens), P30989 | NTR1-U2OS beta-arrestin-GFP spot imaging, agonist mode | activation, % at 20 µM | actives 0.17% (n = 330,000) | AID 493036, 2011;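 active means activation at or above 40% of the spot to cytoplasm intensity ratio, with at least 20 cells analyzed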;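 further: 0% = DMSO without peptide and 100% = 100 nM NTR1 peptide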
CXCR6 block: CXCR6 receptor inhibitors, primary screen, cell-based, beta-arrestin, luminescence, CHO-K1 PathHunter, 1536-well. C-X-C chemokine receptor type 6 (Homo sapiens), O00574. inhibition, % at 20 µM. actives 0.36% (n = 360,000); in the data active means inhibition above about 34%, passing the limit was not always enough;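 further: antagonist mode with CXCL16 agonist at 10 nM final; 0% = 10 nM CXCL16 with DMSO and 100% = unstimulated wells without agonist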
APJ antagonist: antagonists of human apelin receptor APJ, primary screen, CHO-K1 cells, beta-arrestin complementation, luminescence. inhibition, % at 20 µM. actives 0.32% (n = 330,000). AID 2521, 2010. P35414;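 active means inhibition above about 40% at 20 µM, limit read from the data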;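 further: cells challenged with 10 nM apelin-13 agonist together with compound; plate controls were apelin-13 plus DMSO wells for no effect and DMSO wells lacking apelin-13 for full effect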
APJ ag: agonists of human apelin receptor APJ, primary screen, CHO-K1 cells, PathHunter beta-arrestin, luminescence. activation, % at 20 µM. 0% DMSO wells, 100% apelin. actives 0.11% (n = 330,000). P35414;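 active means activation more than six SD over the plate average, tested at 20 µM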;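 further: 0% = DMSO alone and 100% = apelin-13 at 10 nM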
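Assay system: CHO-K1 cells stably expressing ProLink-tagged human APJ and arrestin–beta-gal acceptor. Compound dosing: 20 µM single point, 1% DMSO. Times: 16-18 h seeding, 90 min dark compound exposure, 60 min detection. Detection: beta-gal luminescence. Evaluation: APJ–arrestin association signal. Controls: negative DMSO alone, positive Apelin-13 at 10 nM.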
CCR6 antagonist: CCR6 receptor antagonists, primary screen, cell-based, CHO-K1, luminescence, beta-arrestin, uHTS. CHO-K1 CCR6 PathHunter beta-arrestin, CCL20-stimulated. AID 493098, 2011. actives 0.49% (n = 340,000). inhibition, % at 20 µM;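 active means compounds whose inhibition of the agonist-driven luminescence signal at 20 µM reaches about 50%, limit read from the data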;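 further: cells stimulated with CCL20 at 14 nM final; plate controls were DMSO with CCL20 for no effect and DMSO without agonist for full effect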
HTR2A ag: mouse Htr2a agonists via beta-arrestin recruitment, primary screen, cell-based, luminescence. AID 624169, 2012. activation, % at 7.6 µM. CHO-K1 mHTR2A beta-arrestin complementation; percent of 30 µM serotonin response. actives 0.66% (n = 360,000);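 active means activation above a run cutoff, the mean activation of all tested compounds plus 3 SD, cut at about 14% in these data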;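 further: 0% = plate median of compound wells and 100% = 30 µM serotonin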
OPRM1 ag: OPRM1 agonists via beta-arrestin recruitment, confirmation, counter-screen for mouse HTR2A agonist project, cell-based, luminescence, single concentration; actives 5.3% (n = 2,300); shares compounds with HTR2A ag; activation, % at 9.3 µM; U2OS OPRM1 beta-arrestin PathHunter; DMSO 0%, DAMGO 9.3 µM 100%;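 active means mean activation above the mean of DMSO-only wells plus 3 SD, cut at about 0.5% in these data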
Target sequence (P35372 whole entry, looked up): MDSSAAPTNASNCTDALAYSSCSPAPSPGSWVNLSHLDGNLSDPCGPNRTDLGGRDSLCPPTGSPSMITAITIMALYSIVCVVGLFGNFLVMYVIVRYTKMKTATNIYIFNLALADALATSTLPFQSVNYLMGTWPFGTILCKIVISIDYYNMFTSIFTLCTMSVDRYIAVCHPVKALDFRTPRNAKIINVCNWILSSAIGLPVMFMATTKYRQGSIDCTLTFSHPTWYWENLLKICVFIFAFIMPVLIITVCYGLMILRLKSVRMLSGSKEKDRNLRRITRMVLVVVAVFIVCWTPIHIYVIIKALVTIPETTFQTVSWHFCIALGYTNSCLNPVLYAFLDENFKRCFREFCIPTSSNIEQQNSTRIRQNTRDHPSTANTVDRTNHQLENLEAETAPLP
HTR2A ag conf: mouse HTR2A agonists, beta-arrestin recruitment, confirmation, cell-based, luminescence, CHO-K1 PathHunter, triplicate | actives 19% (n = 2,300) | shares compounds with HTR2A ag | DMSO 0%, 30 µM serotonin 100% | activation, % at 7.6 µM;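 active means mean activation across triplicates above the hit threshold derived in the original primary screen, cut at about 15% in these data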
* = called active by the depositor; x = no result given. Sampled rows, rich in hits. Any-hit rate of the full collection: about 1.5%.

SMILES	NTR1 agonist	CXCR6 block	APJ antagonist	APJ ag	CCR6 antagonist	HTR2A ag	OPRM1 ag	HTR2A ag conf
CCN(C(=O)COC(=O)/C=C/c1c(C)nn(-c2ccccc2)c1C)c1c(N)n(Cc2ccccc2)c(=O)[nH]c1=O	x	-4	x	x	10	18*	-1	-3
Cc1ccc(S(=O)(=O)N/N=C\c2cc([N+](=O)[O-])ccc2Cl)cc1	0	29	21	-10	40	0	x	x
Cc1cc(C)c(C#N)c(N2CCCC(C(N)=O)C2)n1 (centres undefined)	0	1	8	-3	-11	5	x	x
COc1cc2[nH]c(C)c(-c3ccccc3)c(=O)c2cc1Cl	x	-3	x	x	x	25*	-1	14*
CCOC(=O)C1=NOC2COC3(CCN(c4ncccn4)CC3)OCC12 (centres undefined)	-1	4	0	-3	2	15*	0.6*	6
CNC(=O)CSc1nnc(C2CC2)n1-c1ccccc1	1	-2	-12	1	0	5	x	x
O=C(O)CCCC(=O)Nc1ccccc1C(=O)N1CCOCC1	2	2	-1	-3	-13	2	x	x
Cn1nc(-c2ccc(Cl)cc2)c2cc(C(=O)N3CCN(c4ccccc4)CC3)sc21	6	-2	12	1	8	-6	x	x
CCc1nc2ccc(C(=O)Nc3ccc(OC)c(OC)c3)cn2c1N(C)Cc1nccs1	x	-8	x	x	x	1	x	x
COc1cc(C(C)=O)ccc1Oc1cnccn1	0	0	7	-3	3	3	x	x
Cc1ccc2c(=O)[nH]c(Cc3ccccc3C(=O)O)nc2c1	0	-9	5	-2	-5	15*	0	10
COc1ccc(C(CCN2CCN(c3ccccc3)CC2)c2c(OC)cc(OC)c3c(-c4ccccc4)cc(=O)oc23)cc1 (centres undefined)	-2	9	15	-6	3	9	x	x
C=CCOC(=O)c1ccccc1C(=O)OCC1CO1 (centres undefined)	x	2	x	x	6	23*	0	4
NC[C@H](O)c1ccc(O)c(O)c1	5	1	10	-2	-8	36*	0	143*
NC(=O)C1(NC(=O)[C@@H]2CC3(CC(c4cccc(NC(=O)[C@@H]5CCC(=O)N5)c4)=NO3)CN2C(=O)Cc2ccc(C(F)(F)F)cc2)CC1 (some centres undefined)	-2	3	1	5	0	20*	-1	-2
O=C(c1ccco1)N1CCN(Cc2ccc(Cl)cc2)CC1	0	-15	3	0	8	21*	0	88*
CCCN1C[C@H](CSC)C[C@@H]2c3cccc4[nH]cc(c34)C[C@H]21	3	5	30	-3	17	113*	0	160*
COC(=O)c1ccc(COc2ccc(/C=C(\C#N)c3nc4ccccc4[nH]3)cc2OC)o1	10	-1	-22	6	11	0	x	x
COC(=O)[C@@]1(Cc2ccc(F)cc2)[C@H]2c3cc(C(=O)N4CCCC4)n(CCc4c[nH]c5ccccc45)c3C[C@H]2CN1C(=O)c1ccccc1	x	11	x	x	x	4	x	x
C/C(=C\c1ccccc1)CN1CCN(c2ccccc2)CC1	4	-9	5	1	0	19*	0	41*
Cc1cccc(C)c1NC(=O)N1CCN(c2nc3ccccc3s2)CC1	-2	-3	1	-2	12	39*	0	0
Cc1n[nH]c(C)c1CCN(C)Cc1cn(C)nc1-c1ccccc1F	0	1	-5	-2	-2	-2	x	x
CCc1ccc(CN2CCN(C(=O)c3ccco3)CC2)cc1	1	0	-2	1	15	15*	-1	123*
COc1ccc(N=C2C(=Nc3ccc(OC)cc3)N(c3ccc(OC)cc3)C(=S)N2c2ccccc2)cc1	2	0	17	-4	2	16*	-1	-3
CC(=O)Nc1ccc(C(=O)Nc2ccc(S(=O)(=O)N3CCOCC3)cc2)cc1	0	1	-1	-3	-2	-2	x	x
SMILES	NTR1 agonist	CXCR6 block	APJ antagonist	APJ ag	CCR6 antagonist	HTR2A ag	OPRM1 ag	HTR2A ag conf
CC(C)CCCCCCCCCCCCC(=O)NCC(=O)NC1C(C)OC(Nc2ncnc3nc[nH]c23)C(O)C1O (centres undefined)	x	6	x	x	26	0	x	x
COc1cccc(C=Nc2ccc3c(c2)CCC3)c1O	0	-9	10	2	5	15*	-1	-3
CN1CCN(NC(=O)Nc2ccc(F)cc2)CC1	1	5	23	-1	-15	15*	-1	-2
Cc1csc2c(N3CCN(C(=S)Nc4ccc(C(F)(F)F)cc4)CC3)ncnc12	11	-2	9	0	-17	32*	-1	8
COc1ccc(/C=C2\Oc3cc(OCC(=O)N4CC(O)C[C@H]4C(=O)O)ccc3C2=O)cc1OC (some centres undefined)	-1	1	8	-4	0	3	x	x
Cc1cc(Cl)ccc1NC(=O)CN(C)C1=NS(=O)(=O)c2ccccc21	0	6	0	-4	7	15*	0	1
CN1CCN(S(=O)(=O)c2cccc(C(=O)Oc3cccc(C#N)c3)c2)CC1	1	4	3	3	-7	3	x	x
CC(C(=O)Nc1sc2c(c1C#N)CCCCC2)N1C(=O)c2ccccc2C1=O (centres undefined)	2	-11	-7	-1	0	25*	0	-1
Oc1csc(Cc2nc(-c3ccc(-c4ccccc4)cc3)cs2)n1	3	4	-17	2	-17	2	x	x
CCC(=O)N(Cc1cc(=O)[nH]c2ccccc12)c1ccc(C)cc1	1	-5	-2	-2	10	-7	x	x

Source: PubChem (several laboratories)
